Source: ChEMBL document CHEMBL1133451, “Optimization of substituted N-3-benzylimidazoquinazolinone sulfonamides as potent and selective PDE5 inhibitors” (J Med Chem, 2000)

What was measured:
[1] = In vitro selectivity ratio of PDE6 of Bovine retina to human platelet PDE5 was determined
Summary of the method: (§1)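 Scintillation proximity PDE assay at room temperature, read by scintillation counting. Substrates: [³H]cGMP for PDE5 (sonicated human platelet homogenate) and PDE1 (bovine heart, with 1 µM calmodulin and 4 mM calcium). PDE2 (rat kidney cytosol, Mono-Q purified) used [³H]cAMP plus 1 µM nonradioactive cGMP. PDE6 was stripped from bovine rod outer segments and trypsin-activated. Blank subtracted; activity as percent of vehicle; ratio = IC50 other/IC50 PDE5.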

[2] = molecular target: cGMP-specific 3',5'-cyclic phosphodiesterase (Homo sapiens, UniProt O76074); experiment: In vitro inhibitory concentration against human platelet Phosphodiesterase 5 was determined
[3] = In vitro selectivity ratio of Bovine Heart PDE1 to human platelet PDE5 was determined; summary of the method: as §1
[4] = tested on: cGMP-specific 3',5'-cyclic phosphodiesterase (Oryctolagus cuniculus); experiment: Rabbit Corpus Cavernosum functional assay at 30 nM to determine the efficacy of PDE5 inhibition activity.
[5] = In vitro selectivity ratio of PDE2 of Rat kidney to human platelet PDE5 was determined; summary of the method: as §1
[6] = Selectivity ratio for Bovine retinal PDE6 and human platelet PDE5; summary of the method: as §1

| SMILES | IC50 ratio [1] | IC50 [2] [nM] | IC50 ratio [3] | Control relaxation [4] [%] | IC50 ratio [5] | IC50 ratio [6] |
| --- | --- | --- | --- | --- | --- | --- |
| CCCOc1ccc(S(=O)(=O)N2CC[C@@H](N(C)C)C2)cc1-c1nc2cc3ncn(Cc4ccc(F)cc4)c3cc2c(=O)[nH]1 | 70 | 0.2 | > 10000 | 120 | > 10000 | – |
| CCCOc1ccc(S(=O)(=O)N2CCN(CC)CC2)cc1-c1nc(O)c2cc3c(cc2n1)ncn3Cc1ccccc1 | 50 | 1.1 | > 10000 | 90 | > 10000 | – |
| CCCOc1ccc(C(=O)N2CCN(CC)CC2)cc1-c1nc2cc3ncn(Cc4ccc(F)cc4)c3cc2c(=O)[nH]1 | – | 35 | – | – | – | – |
| CCCOc1ccc(S(N)(=O)=O)cc1-c1nc2cc3ncn(Cc4ccc(F)cc4)c3cc2c(=O)[nH]1 | – | 3.2 | – | – | – | – |
| CCCOc1ccc(S(N)(=O)=O)cc1-c1nc(O)c2cc3c(cc2n1)ncn3Cc1ccc(F)cc1 | 20 | – | > 10000 | 100 | > 10000 | – |
| CCCOc1ccc(S(=O)(=O)N2CCN(CC)CC2)cc1-c1nc(O)c2cc3c(cc2n1)ncn3Cc1ccc(F)cc1 | 80 | 1.7 | > 10000 | 100 | > 10000 | – |
| CCCOc1ccc(S(=O)(=O)N2CCN(C)CC2)cc1-c1nc(O)c2cc3c(cc2n1)ncn3Cc1ccccc1 | 20 | – | 3400 | 120 | > 10000 | – |
| CCCOc1ccc(S(=O)(=O)N2CCN(CC)CC2)cc1-c1nc2cc3ncn(Cc4ccccc4OC)c3cc2c(=O)[nH]1 | – | 0.62 | – | – | – | – |
| CCCOc1ccc(S(=O)(=O)N2CC[C@@H](N(C)C)C2)cc1-c1nc(O)c2cc3c(cc2n1)ncn3Cc1ccccc1 | 30 | 1.1 | > 10000 | 110 | > 10000 | – |
| CCCOc1ccc(C(=O)N2CC[C@@H](N(C)C)C2)cc1-c1nc2cc3ncn(Cc4ccc(F)cc4)c3cc2c(=O)[nH]1 | – | 40 | – | – | – | – |
| CCCOc1ccc(C(N)=O)cc1-c1nc(O)c2cc3c(cc2n1)ncn3Cc1ccc(F)cc1 | 60 | – | > 100000 | 140 | > 100000 | – |
| CCCOc1ccc(S(=O)(=O)N2CCN(CC)CC2)cc1-c1nc2cc3ncn(Cc4cccc(F)c4)c3cc2c(=O)[nH]1 | – | 1.4 | – | – | – | – |
| CCCOc1ccc(S(=O)(=O)N2CCN(C)CC2)cc1-c1nc2cc3ncn(Cc4ccc(F)cc4)c3cc2c(=O)[nH]1 | – | 3.3 | – | – | – | – |
| CCCOc1ccc(S(=O)(=O)N2CCN(CC)CC2)cc1-c1nc(O)c2cc3c(cc2n1)ncn3Cc1ccccc1Cl | 40 | – | > 10000 | 90 | > 10000 | – |
| CCCOc1ccc(S(=O)(=O)N2CCN(CC)CC2)cc1-c1nc(O)c2cc3c(cc2n1)ncn3Cc1cccc(OC)c1 | 50 | 1.1 | > 10000 | 130 | 7000 | – |
| CCCOc1ccc(S(=O)(=O)N2CCN(CC)CC2)cc1-c1nc(O)c2cc3c(cc2n1)ncn3Cc1cccc(F)c1 | 80 | – | > 10000 | 100 | > 10000 | – |
| CCCOc1ccc(S(=O)(=O)N2CC[C@H](N(C)C)C2)cc1-c1nc(O)c2cc3c(cc2n1)ncn3Cc1ccccc1 | – | 27 | – | – | – | 3 |
| CCCOc1ccc(S(=O)(=O)N2CCN(CC)CC2)cc1-c1nc2cc3ncn(Cc4ccccc4Cl)c3cc2c(=O)[nH]1 | – | 1.6 | – | – | – | – |
| CCCOc1ccc(S(=O)(=O)N2CC[C@@H](N(C)C)C2)cc1-c1nc(O)c2cc3c(cc2n1)ncn3Cc1ccc(Cl)cc1 | 50 | 0.52 | > 10000 | – | > 10000 | – |
